In ChEMBL document CHEMBL1124809, “Synthesis and biological evaluation of analogues of Pro-Leu-Gly-NH2 modified at the leucyl residue” (J Med Chem, 1990):
The source made the active and inactive calls. The rule behind the calls is not given here. Where a SMILES comes first, the peptide text is derived from it. [ ]: non-standard residue; d: D form. Phe(4-NO2) = N[C@@H](Cc1ccc([N+](=O)[O-])cc1)C(=O)O; Phg = N[C@H](C(=O)O)c1ccccc1; Nle = CCCC[C@H](N)C(=O)O; Nva = CCC[C@H](N)C(=O)O; Abu = CC[C@H](N)C(=O)O

Key:
[1] = molecular target: D(2) dopamine receptor (Bos taurus) (UniProt P20288); assay: Ability to enhance the binding of [3H]ADTN to Dopamine receptor D2 isolated from bovine striatal membranes; maximum effect at 0.1 uM
Outline: (§1)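 Membranes from freshly dissected bovine caudate, homogenized in 50 mM Tris-HCl/1 mM EDTA pH 7.4, centrifuged twice at 27000g. Resuspended in Tris-HCl with ascorbate, MnCl2, DTT, PMSF, soybean trypsin inhibitor and bacitracin. 0.2–0.3 mg protein incubated with 8 nM [3H]ADTN ± peptide (10⁻¹²–10⁻⁴ M) for 10 min at 37 °C in triplicate. GF/B filtration, scintillation counting, % increase in specific binding over control.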

[2] = molecular target: D(2) dopamine receptor (Bos taurus) (UniProt P20288); assay: Ability to enhance the binding of [3H]-ADTN to Dopamine receptor D2 isolated from bovine caudate membranes at 1 uM concentration; outline: as §1
[3] = molecular target: D(2) dopamine receptor (Bos taurus) (UniProt P20288); assay: Ability to enhance the binding of [3H]ADTN to dopamine receptor D2 isolated from bovine striatal membranes; inactive; outline: as §1
[4] = molecular target: D(2) dopamine receptor (Bos taurus) (UniProt P20288); assay: Ability to stimulate the binding of [3H]ADTN to Dopamine receptor D2 isolated from bovine striatal membranes at 1 uM concentration; outline: as §1

Chain of D(2) dopamine receptor (Bos taurus) (P20288 whole entry): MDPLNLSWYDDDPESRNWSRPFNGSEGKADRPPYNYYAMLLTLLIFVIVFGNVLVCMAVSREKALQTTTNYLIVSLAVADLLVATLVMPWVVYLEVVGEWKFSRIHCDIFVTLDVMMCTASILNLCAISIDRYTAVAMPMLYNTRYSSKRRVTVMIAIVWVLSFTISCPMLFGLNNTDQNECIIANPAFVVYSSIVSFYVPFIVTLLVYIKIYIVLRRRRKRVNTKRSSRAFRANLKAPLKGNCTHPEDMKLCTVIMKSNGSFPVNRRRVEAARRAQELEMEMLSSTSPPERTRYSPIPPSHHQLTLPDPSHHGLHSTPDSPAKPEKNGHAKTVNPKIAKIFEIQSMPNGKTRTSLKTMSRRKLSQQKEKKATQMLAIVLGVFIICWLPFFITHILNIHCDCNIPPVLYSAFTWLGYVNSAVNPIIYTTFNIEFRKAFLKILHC

| SMILES | Activity [3] | other results |
| --- | --- | --- |
| CCCC[C@H](NC(=O)[C@@H]1CCCN1)C(=O)NCC(N)=O (H-Pro-[Nle]-Gly-NH2) | – | Activity [1]: Active |
| CC(C)C[C@H](NC(=O)[C@@H]1CCCN1)C(=O)NCC(N)=O (H-Pro-Leu-Gly-NH2) | – | Stimulation [2]: 27% |
| NC(=O)CNC(=O)[C@H](Cc1ccc([N+](=O)[O-])cc1)NC(=O)[C@@H]1CCCN1 (H-Pro-[Phe(4-NO2)]-Gly-NH2) | inactive | – |
| CC[C@H](C)[C@H](NC(=O)[C@@H]1CCCN1)C(=O)NCC(N)=O (H-Pro-Ile-Gly-NH2) | inactive | – |
| COc1ccc(C[C@H](NC(=O)[C@@H]2CCCN2)C(=O)NCC(N)=O)cc1 (H-Pro-Tyr(Me)-Gly-NH2) | inactive | – |
| NC(=O)CNC(=O)[C@H](Cc1ccccc1)NC(=O)[C@@H]1CCCN1 (H-Pro-Phe-Gly-NH2) | – | Stimulation [4]: 31% |
| NC(=O)CNC(=O)[C@H](CCc1ccccc1)NC(=O)[C@H]1CCCN1 | inactive | – |
| CC[C@H](NC(=O)[C@@H]1CCCN1)C(=O)NCC(N)=O (H-Pro-[Abu]-Gly-NH2) | inactive | – |
| NC(=O)CNC(=O)[C@@H](NC(=O)[C@@H]1CCCN1)c1ccccc1 (H-Pro-[Phg]-Gly-NH2) | inactive | – |
| CCC[C@H](NC(=O)[C@@H]1CCCN1)C(=O)NCC(N)=O (H-Pro-[Nva]-Gly-NH2) | inactive | – |
| NC(=O)CNC(=O)[C@H](CCc1ccccc1)NC(=O)[C@@H]1CCCN1 | inactive | – |
